Reference: ChEMBL document CHEMBL4014306, “Pyrazolopyrimidines as Potent Stimulators for Transient Receptor Potential Canonical 3/6/7 Channels” (J Med Chem, 2017)
pEC50: −log10 of the molar value. The source made the active and inactive calls. The rule behind the calls is not given here.

What was measured:
Type in all cases: cell-based
[1] = molecular target: T1, Transient receptor potential cation channel subfamily V member 3 (Mus musculus) (UniProt Q8K424); test: Agonist activity at mouse TRPV3 expressed in HEK293 cells assessed as increase in intracellular calcium level at 33 uM measured for 2.5 mins by Fluo-8-AM dye based fluorescence assay
T1 sequence (whole entry): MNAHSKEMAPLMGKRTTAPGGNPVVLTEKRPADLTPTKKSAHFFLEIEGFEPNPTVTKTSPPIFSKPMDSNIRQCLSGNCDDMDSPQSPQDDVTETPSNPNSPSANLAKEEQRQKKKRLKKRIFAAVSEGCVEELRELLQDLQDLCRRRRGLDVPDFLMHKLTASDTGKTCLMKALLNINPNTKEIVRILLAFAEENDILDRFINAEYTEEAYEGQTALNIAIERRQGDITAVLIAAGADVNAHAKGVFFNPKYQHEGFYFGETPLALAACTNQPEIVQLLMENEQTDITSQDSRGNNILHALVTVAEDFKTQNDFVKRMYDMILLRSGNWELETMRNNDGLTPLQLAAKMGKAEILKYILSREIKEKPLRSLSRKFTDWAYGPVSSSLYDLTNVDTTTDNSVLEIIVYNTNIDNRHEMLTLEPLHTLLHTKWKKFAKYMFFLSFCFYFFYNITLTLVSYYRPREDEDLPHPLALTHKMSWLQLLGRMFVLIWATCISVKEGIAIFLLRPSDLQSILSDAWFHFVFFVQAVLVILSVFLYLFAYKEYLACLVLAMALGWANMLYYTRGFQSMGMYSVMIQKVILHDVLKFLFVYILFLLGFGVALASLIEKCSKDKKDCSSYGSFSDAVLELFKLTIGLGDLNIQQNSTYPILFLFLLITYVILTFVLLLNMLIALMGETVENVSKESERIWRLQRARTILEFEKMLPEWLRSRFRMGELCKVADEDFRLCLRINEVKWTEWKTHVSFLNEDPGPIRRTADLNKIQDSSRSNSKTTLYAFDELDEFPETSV

[2] = molecular target: Transient receptor potential cation channel subfamily V member 1 (Homo sapiens) (UniProt Q8NER1); test: Agonist activity at human TRPV1 expressed in HEK293 cells assessed as increase in intracellular calcium level at 33 uM measured for 2.5 mins by Fluo-8-AM dye based fluorescence assay
[3] = molecular target: T2, Short transient receptor potential channel 3 (Homo sapiens, UniProt Q13507); test: Agonist activity at human TRPC3 expressed in HEK293 cells assessed as induction of membrane depolarization measured for 2.5 mins in presence of 0.5 mM Ca2+ by FLIPR membrane potential dye-based fluorescence assay
T2 sequence (Q13507 whole entry): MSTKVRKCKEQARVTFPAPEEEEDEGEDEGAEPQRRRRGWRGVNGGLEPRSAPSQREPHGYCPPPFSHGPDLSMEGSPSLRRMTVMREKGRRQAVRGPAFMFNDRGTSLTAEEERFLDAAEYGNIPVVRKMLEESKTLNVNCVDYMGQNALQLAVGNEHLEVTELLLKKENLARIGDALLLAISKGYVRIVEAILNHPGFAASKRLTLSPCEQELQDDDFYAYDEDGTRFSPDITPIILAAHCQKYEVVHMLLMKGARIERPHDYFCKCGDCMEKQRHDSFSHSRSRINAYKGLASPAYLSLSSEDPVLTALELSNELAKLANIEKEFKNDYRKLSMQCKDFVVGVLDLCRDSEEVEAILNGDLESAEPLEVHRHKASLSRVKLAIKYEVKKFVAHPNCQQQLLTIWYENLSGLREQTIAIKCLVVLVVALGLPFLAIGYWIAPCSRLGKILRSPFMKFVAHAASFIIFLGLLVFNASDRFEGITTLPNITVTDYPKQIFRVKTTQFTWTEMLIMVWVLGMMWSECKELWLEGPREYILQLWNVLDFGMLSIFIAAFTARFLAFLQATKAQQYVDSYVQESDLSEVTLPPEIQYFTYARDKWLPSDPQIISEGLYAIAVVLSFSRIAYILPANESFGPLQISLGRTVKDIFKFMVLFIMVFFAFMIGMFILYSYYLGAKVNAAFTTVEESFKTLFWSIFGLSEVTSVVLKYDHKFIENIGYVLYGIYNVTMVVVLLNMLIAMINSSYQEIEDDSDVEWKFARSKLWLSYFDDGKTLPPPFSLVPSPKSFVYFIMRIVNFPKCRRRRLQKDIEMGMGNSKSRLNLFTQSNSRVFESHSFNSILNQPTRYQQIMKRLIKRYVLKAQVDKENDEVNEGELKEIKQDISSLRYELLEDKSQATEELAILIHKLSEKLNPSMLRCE
In short: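 HEK293 cells stably expressing human TRPC3, run on a FlexStation at 32 °C. Loaded with FMP dye, or Fluo-type Ca2+ dye with 2 mM probenecid. Extracellular NaCl/HEPES saline, pH 7.4, with 2 mM Ca2+ (standard) or 0.5 mM Ca2+. Read as F/F0. In 0.5 mM Ca2+, FMP EC50 from a Hill fit, n = 6.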

[4] = molecular target: T3, Short transient receptor potential channel 7 (Homo sapiens, UniProt Q9HCX4); test: Agonist activity at human TRPC7 expressed in HEK293 cells assessed as increase in intracellular calcium level measured for 2.5 mins in presence of 2 mM Ca2+ by Fluo8-AM dye-based fluorescence assay
T3 sequence (Q9HCX4 whole entry): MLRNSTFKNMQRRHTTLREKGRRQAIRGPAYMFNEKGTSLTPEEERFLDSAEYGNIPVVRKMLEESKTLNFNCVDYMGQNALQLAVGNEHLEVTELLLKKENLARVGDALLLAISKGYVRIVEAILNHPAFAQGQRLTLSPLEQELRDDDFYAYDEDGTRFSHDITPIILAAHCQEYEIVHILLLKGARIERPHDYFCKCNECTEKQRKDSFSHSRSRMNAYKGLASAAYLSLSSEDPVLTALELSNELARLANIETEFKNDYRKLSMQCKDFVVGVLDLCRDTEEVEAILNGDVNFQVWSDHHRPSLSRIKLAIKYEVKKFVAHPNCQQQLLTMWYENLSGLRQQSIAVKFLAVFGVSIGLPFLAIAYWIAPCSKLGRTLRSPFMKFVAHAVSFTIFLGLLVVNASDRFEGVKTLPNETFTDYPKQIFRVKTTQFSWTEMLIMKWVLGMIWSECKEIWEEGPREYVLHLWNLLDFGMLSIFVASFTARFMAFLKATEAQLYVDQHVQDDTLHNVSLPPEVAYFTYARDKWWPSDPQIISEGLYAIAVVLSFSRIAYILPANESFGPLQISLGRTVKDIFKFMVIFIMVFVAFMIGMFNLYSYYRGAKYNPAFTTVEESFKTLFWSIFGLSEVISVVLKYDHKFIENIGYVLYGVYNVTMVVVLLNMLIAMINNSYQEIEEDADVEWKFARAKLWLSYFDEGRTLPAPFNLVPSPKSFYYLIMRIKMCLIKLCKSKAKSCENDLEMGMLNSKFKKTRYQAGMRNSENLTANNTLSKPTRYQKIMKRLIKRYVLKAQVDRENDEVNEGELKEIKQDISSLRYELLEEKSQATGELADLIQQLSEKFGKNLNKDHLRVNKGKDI

Sequence of Transient receptor potential cation channel subfamily V member 1 (Homo sapiens) (Q8NER1 whole entry): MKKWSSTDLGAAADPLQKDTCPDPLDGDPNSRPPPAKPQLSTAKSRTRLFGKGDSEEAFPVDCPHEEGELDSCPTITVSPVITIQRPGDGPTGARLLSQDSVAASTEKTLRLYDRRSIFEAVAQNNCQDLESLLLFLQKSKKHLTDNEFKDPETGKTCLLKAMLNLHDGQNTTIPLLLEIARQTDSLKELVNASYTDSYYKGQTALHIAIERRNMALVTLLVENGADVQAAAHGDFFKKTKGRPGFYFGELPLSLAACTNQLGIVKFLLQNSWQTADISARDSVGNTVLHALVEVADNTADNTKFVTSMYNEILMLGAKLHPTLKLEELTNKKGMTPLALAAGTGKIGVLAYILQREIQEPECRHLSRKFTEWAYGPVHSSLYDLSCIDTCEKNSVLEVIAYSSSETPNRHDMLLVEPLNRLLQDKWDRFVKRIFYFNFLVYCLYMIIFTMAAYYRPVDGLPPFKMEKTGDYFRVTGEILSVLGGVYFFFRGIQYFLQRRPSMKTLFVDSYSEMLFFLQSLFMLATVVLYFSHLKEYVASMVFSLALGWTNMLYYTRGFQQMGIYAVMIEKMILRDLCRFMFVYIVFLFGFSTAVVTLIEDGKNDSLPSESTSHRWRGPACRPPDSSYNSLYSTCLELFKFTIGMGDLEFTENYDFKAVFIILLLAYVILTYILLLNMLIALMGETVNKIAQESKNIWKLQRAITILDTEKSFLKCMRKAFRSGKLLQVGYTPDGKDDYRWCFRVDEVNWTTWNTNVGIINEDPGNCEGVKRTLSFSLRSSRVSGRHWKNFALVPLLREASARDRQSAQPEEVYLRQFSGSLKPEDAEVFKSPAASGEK

SMILES | Activity [1] | Activity [2] | pEC50 [3] | pEC50 [4]
Cc1nn2c(O)cc(C3CCN(C(=O)OCc4ccccc4)CC3)nc2c1-c1ccc(F)cc1 | inactive | inactive | 6.63 | 6.50
CCOC(=O)N1CCC(c2cc(O)n3nc(C)c(-c4ccc(C(F)(F)F)cc4)c3n2)CC1 | inactive | inactive |  | 7.05
CCOC(=O)N1CCC(c2cc(O)n3nc(C)c(-c4ccc(F)cc4)c3n2)CC1 | inactive | inactive | 6.35 | 6.30
Cc1nn2c(O)cc(C3CCN(C(=O)OCc4ccccc4)CC3)nc2c1-c1ccc(Cl)cc1 | inactive | inactive | 6.86 | 6.67
